Compound activity deposited in PubChem BioAssay by several laboratories.
Cl transport mod – KCC2 (human) Cl- transport modulation; Q9H2X9; B-score of Tl+ flux slope (higher = more flux/activation; lower = inhibition) at 10 µM; KCC2 cells, thallium flux FluoZin-2 fluorescence; hit rate 2.2% among 190,000;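 active = thallium flux slope and its plate-corrected score both differing from the plate sample mean at a set confidence after two filtering rounds, in either direction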;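 note: slope of fluorescence scaled to starting intensity during 10 to 20 s after thallium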
KCNK9 inh – human KCNK9 channel inhibition; Q9NPC2; HEK293 KCNK9, FluxOR thallium flux fluorescence; active compounds read low; B-score at 10 µM; hit rate 1.2% among 310,000;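 active = ratio B-score over 3 SD below the library mean, with starting fluorescence within 5 SD of its mean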;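 note: negative B-score means less thallium flux so channel inhibition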
KCNQ1 pot – potentiates or activates the human KCNQ1 potassium channel; B-score at 10 µM; hit rate 0.35% among 310,000; P51787; CHO-K1 KCNQ1, thallium flux FluxOR fluorescence; active compounds read high;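 active = fluorescence ratio B-score, a plate-corrected score, at least three library SD, with initial intensity B-score within 5 SD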
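assay system = KCNQ1-transfected CHO-K1 cells | medium = assay buffer with matched DMSO | probe or stimulus = depolarizing K+/Tl+ stimulus, K2SO4 and Tl2SO4 each 12.5 mM in 5x stock | dosing = single dose | incubation = dye 90 min, compound 20 min, room temperature | detection = kinetic FluxOR fluorescence, 10 s baseline plus 110 s post-stimulus | evaluation = ratio B score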
KCNK3 inh – human KCNK3 channel inhibition, primary screen | O14649 | CHO-KCNK3 thallium flux, FluxOR fluorescence; active compounds read low | B-score at 10 µM | hit rate 0.84% among 340,000 | AID 602410;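 active = B-score under library mean minus 4 SD, starting fluorescence ratio at most library mean plus 5 SD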;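 note: more negative B-score means stronger inhibition of thallium flux through KCNK3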
KCNQ1 inh – blocks the human KCNQ1 potassium channel | P51787 | AID 2642 | hit rate 1.3% among 310,000 | CHO-K1 KCNQ1, FluxOR thallium flux fluorescence; active compounds read high | B-score at 10 µM;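 active = compounds whose thallium flux B-score, printed positive for inhibition, exceeds three library SD while starting fluorescence stays within three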;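 note: channel opened by potassium depolarization with thallium stimulus after 20 min compound exposure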
hERG rescue – compounds protecting human hERG from proarrhythmic drug block; CHO-hERG, FluxOR thallium flux, dofetilide IC70 present; activation (rescue from dofetilide block), less the hit threshold, % at 10 µM; hit rate 0.51% among 310,000; AID 1511;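 active = activation above the mean of controls blocked by dofetilide plus 5 SD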;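 note: thallium influx through hERG after potassium depolarization seen as dye fluorescence rise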
KCNQ1 block val – reconfirmed blocker of the human KCNQ1 potassium channel; shares compounds with KCNQ1 inh; KCNQ1 cell line, FluxOR thallium flux fluorescence; inhibition, % at 10 µM; hit rate 93% among 1,600;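 active = primary screen active, with duplicate mean exceeding buffer control mean plus 3 SD of buffer wells, cut at about 28% in these data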;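 note: 0% = buffer control ratio and 100% = XE991 inhibitor control ratio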
CHO Tl flux – counter-screen for KCNQ1 inhibitors: effect in parental CHO cells; shares compounds with KCNQ1 inh; parental CHO-K1, FluxOR thallium flux fluorescence ratio; active compounds read low; zero means no signal rise above baseline; fluorescence ratio (Tl flux) at 10 µM; hit rate 21% among 1,600; AID 588366;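 active = mean of duplicate thallium-flux fluorescence ratios in parental host cells more than 5 SD below the buffer control mean, cut at about 0.38 in these data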;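 note: ratio is peak minus minimum fluorescence divided by baseline fluorescence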
KCNQ1 APC inh – blocks human KCNQ1 current in automated patch clamp. KCNQ1-CHO cells. shares compounds with KCNQ1 inh. hit rate 20% among 490. calls only at 10 µM. AID 624120;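 active = KCNQ1 current drop exceeding 3 SD of negative control wells, seen in both duplicate runs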;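 note: steady state current during a 2 s step from -80 to +40 mV; negative values mean current inhibition and positive values mean potentiation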
KCNQ2 spec – KCNQ1 inhibitor that also blocks rat KCNQ2 channel | KCNQ2 cells, FluxOR thallium flux fluorescence | hit rate 71% among 1,600 | shares compounds with KCNQ1 inh | inhibition, % at 10 µM;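 active = mean percent inhibition of the KCNQ2 thallium signal more than 5 SD above the buffer-only control wells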;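 note: KCNQ2 expressed in CHO cells; 0% = buffer control wells and 100% = XE-991 inhibitor control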
KCNQ1 KCNE1 spec – human KCNQ1/KCNE1 inhibition in KCNQ1 specificity screen | shares compounds with KCNQ1 inh | KCNQ1/KCNE1 cells, FluxOR thallium flux fluorescence | inhibition, % at 10 µM | hit rate 77% among 1,600;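 active = mean percent inhibition of duplicate wells above the buffer-only control mean plus 3 SD of those controls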;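 note: 0% = buffer only wells and 100% = XE-991 inhibitor control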
KCNK9 inh conf – human KCNK9 inhibitor confirmation | AID 492992 | HEK293 KCNK9 cells, FluxOR thallium flux fluorescence | hit rate 43% among 4,900 | shares compounds with KCNK9 inh | inhibition, % at 10 µM;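 active = thallium signal inhibited by more than 5 SD of the compound-free buffer control wells, on both duplicate plates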;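 note: 0% = assay buffer control wells without compound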
Kir2-1 spec – selectivity of KCNK9 modulators against mouse Kir2.1; shares compounds with KCNK9 inh; Kir2.1 cells, FluxOR thallium flux fluorescence; inhibition, % at 10 µM; hit rate 4% among 4,900;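 active = thallium signal drop more than 5 SD beyond the mean of the no-compound control wells, seen in both duplicate plates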;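 note: signal is fluorescence rise after thallium addition divided by baseline fluorescence; plate controls were assay buffer only for no effect and full block by chlorpromazine control for full effect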
HEK293 Tl ctr – second check of KCNK9 modulator effects in non-induced HEK293 cells | FluxOR thallium flux | shares compounds with KCNK9 inh | inhibition, % at 10 µM | hit rate 40% among 4,900;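 active = thallium signal drop beyond 5 SD of the untreated control mean, on both duplicate plates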;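 note: plate controls were buffer only IC0 wells for no effect and SID17386958 at its maximal inhibitory level for full effect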
KCNK3 inh conf – confirmation of human KCNK3 two-pore domain potassium channel inhibitors; shares compounds with KCNK3 inh; CHO-KCNK3 thallium flux, FluxOR fluorescence; 0% buffer, 100% carvedilol maximal block; ratio percent of control, % at 10 µM; hit rate 99% among 2,400; AID 651638;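 active = ratio percent of control, averaged over triplicates, above buffer control mean plus 5 SD, cut at about 64% in these data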;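 note: ratio is the fluorescence rise from min to max over baseline after thallium stimulus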
KCNK3 uninduced – activity in cells without induced KCNK3 expression | thallium flux ratio (lower = more inhibition) at 10 µM | shares compounds with KCNK3 inh | non-induced KCNK3 parental cells, FluxOR thallium flux; active compounds read low | AID 651747 | hit rate 40% among 2,400;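 active = thallium flux ratio, averaged over three wells, more than 5 SD below the buffer control mean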;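 note: host cells are CHO cells without KCNK3 induction; ratio is peak minus trough fluorescence over baseline then normalized to buffer controls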
Numbers without * were called inactive; i = inactive; · = not tested or not shown; + = active, no number. Compounds with a hit are over-represented: about 4.1% of the library has one in this group of screens.

SMILES	Cl transport mod	KCNK9 inh	KCNQ1 pot	KCNK3 inh	KCNQ1 inh	hERG rescue	KCNQ1 block val	CHO Tl flux	KCNQ2 spec	KCNQ1 KCNE1 spec	KCNK3 inh conf	KCNK3 uninduced	others
N#Cc1c(N2CCN(C(=O)c3ccccc3Cl)CC2)nc(-c2ccccc2)c2c1CCCC2	-0.0045	i	i	i	8*	-11	92*	0.34*	102%*	117%*	·	·	KCNK9 inh conf=i;Kir2-1 spec=i;HEK293 Tl ctr=i
CN(C)S(=O)(=O)c1cccc2nsnc12	·	i	i	i	i	-1	·	·	·	·	·	·
CCOc1ccccc1NC(=O)C(OC(=O)c1cc(C)oc1C)c1ccccc1 (stereo not drawn)	-0.7	-7.9*	i	i	6*	-11	82*	0.33*	105%*	86%*	106*	i
CN(CC(=O)NCc1ccc(F)cc1)CC(=O)Nc1ccc(Cl)c(C(F)(F)F)c1	·	i	i	-11*	8*	-17	104*	0.45	87%*	62%*	113*	i	KCNQ1 APC inh=+
c1ccc(C2Nc3ccccc3C3OCCCC23)cc1 (stereo not drawn)	·	i	i	i	i	-5	·	·	·	·	·	·	KCNK9 inh conf=i;Kir2-1 spec=i;HEK293 Tl ctr=i
CC1(NC(=O)CSc2nnc(-c3c[nH]c4ccccc34)n2C2CC2)CCS(=O)(=O)C1 (stereo not drawn)	·	·	·	i	·	·	·	·	·	·	·	·
Cc1ccc(NC(=S)Nc2cccnc2)c(S(=O)(=O)N2CCCCC2)c1	-0.52	i	i	-12*	13*	-23	97*	0.51	i	68%*	110*	i	KCNQ1 APC inh=i
O=[N+]([O-])c1ccc(N2CCc3ccccc3C2)cc1	·	i	i	i	i	-22	·	·	·	·	·	·
COc1ccc2cc(C(=O)C3CCCN(C(=O)CCc4ccccn4)C3)ccc2c1 (stereo not drawn)	-2.1	i	i	i	i	-21	·	·	·	·	·	·	KCNK9 inh conf=i;Kir2-1 spec=i;HEK293 Tl ctr=i
COc1ccc(OC)c(NC(=O)CSc2ccc(-c3cccnc3)nn2)c1	·	i	i	i	i	-6	·	·	·	·	·	·
Cc1onc(-c2ccccc2)c1C(=O)OCCOc1cccc(Cl)c1	·	i	i	-14*	7*	-9	86*	0.42	86%*	150%*	90*	i
CC(C)NC(=O)c1sc(=S)n2c1[nH]c(=O)c1ccc(C(=O)NCCc3ccc(Cl)cc3)cc12	·	i	i	-18*	16*	-10	102*	0.35*	81%*	174%*	93*	i
